Assay results: ChEMBL document CHEMBL1287654, “Anticancer activity of N-bis(trifluoromethyl)alkyl-N'-(polychlorophenyl) and N'-(1,2,4-triazolyl) ureas” (2010)

Legend:
Assay type in all cases: functional
CCRF-CEM = assay: Growth inhibition of human CCRF-CEM cells after 48 hrs by sulforhodamine B assay
How it was run: (§1)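 NCI 60-cell-line main test over a five-log dose range. GI50 is the molar concentration giving half-growth inhibition, reported as log molar. Subpanel values are median GI50 across that subpanel's lines. Where 50% inhibition was not reached within the tested interval, the highest tested concentration was used.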

MOLT-4 = assay: Growth inhibition of human MOLT4 cells after 48 hrs by sulforhodamine B assay; conditions: MOLT-4, 48 h; how it was run: as §1
EKVX = assay: Growth inhibition of human EKVX cells after 48 hrs by sulforhodamine B assay; how it was run: as §1
NCI-H322M = assay: Growth inhibition of human NCI-H322M cells after 48 hrs by sulforhodamine B assay; how it was run: as §1
NCI-H460 = assay: Growth inhibition of human NCI-H460 cells after 48 hrs by sulforhodamine B assay; conditions: NCI-H460, 48 h; how it was run: as §1
NCI-H522 = assay: Growth inhibition of human NCI-H522 cells after 48 hrs by sulforhodamine B assay; conditions: NCI-H522, 48 h; how it was run: as §1
HCC 2998 = assay: Growth inhibition of human HCC2998 cells after 48 hrs by sulforhodamine B assay; conditions: HCC 2998, 48 h; how it was run: as §1
HCT-116 = assay: Growth inhibition of human HCT116 cells after 48 hrs by sulforhodamine B assay; conditions: HCT-116, 48 h; how it was run: as §1
HCT-15 = assay: Growth inhibition of human HCT15 cells after 48 hrs by sulforhodamine B assay; conditions: HCT-15, 48 h; how it was run: as §1
HT-29 = assay: Growth inhibition of human HT-29 cells after 48 hrs by sulforhodamine B assay; conditions: HT-29, 48 h; how it was run: as §1
KM12 = assay: Growth inhibition of human KM12 cells after 48 hrs by sulforhodamine B assay; conditions: KM12, 48 h; how it was run: as §1
SF-295 = assay: Growth inhibition of human SF295 cells after 48 hrs by sulforhodamine B assay; conditions: SF-295, 48 h; how it was run: as §1
U-251 = assay: Growth inhibition of human U251 cells after 48 hrs by sulforhodamine B assay; conditions: U-251, 48 h
How it was run: (§2)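 NCI 60-cell-line main screen across nine tumor types, with five log dose range per compound. GI50 is the molar concentration giving half growth inhibition, reported as the log of the molar concentration that inhibits 50% net cell growth.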

LOX IMVI = assay: Growth inhibition of human LOXIMVI cells after 48 hrs by sulforhodamine B assay; how it was run: as §1
SK-MEL-28 = assay: Growth inhibition of human SK-MEL-28 cells after 48 hrs by sulforhodamine B assay; conditions: SK-MEL-28, 48 h; how it was run: as §1
UACC-62 = assay: Growth inhibition of human UACC62 cells after 48 hrs by sulforhodamine B assay; conditions: UACC-62, 48 h; how it was run: as §2
OVCAR-8 = assay: Growth inhibition of human OVCAR8 cells after 48 hrs by sulforhodamine B assay; conditions: OVCAR-8, 48 h; how it was run: as §1
786-0 = assay: Growth inhibition of human 786-0 cells after 48 hrs by sulforhodamine B assay; conditions: 786-0, 48 h; how it was run: as §1
ACHN = assay: Growth inhibition of human ACHN cells after 48 hrs by sulforhodamine B assay; how it was run: as §1
RXF 393 = assay: Growth inhibition of human RXF393 cells after 48 hrs by sulforhodamine B assay; conditions: RXF 393, 48 h; how it was run: as §1
TK-10 = assay: Growth inhibition of human TK10 cells after 48 hrs by sulforhodamine B assay; conditions: TK-10, 48 h; how it was run: as §2
DU-145 = assay: Growth inhibition of human DU145 cells after 48 hrs by sulforhodamine B assay; conditions: DU-145, 48 h; how it was run: as §1
MDA-MB-231 = assay: Growth inhibition of human MDA-MB-231 cells after 48 hrs by sulforhodamine B assay; conditions: MDA-MB-231, 48 h; how it was run: as §1
[1] = Growth inhibition of human Hs 578T cells after 48 hrs by sulforhodamine B assay; how it was run: as §1
MDA-N = assay: Growth inhibition of human MDA-N cells after 48 hrs by sulforhodamine B assay; how it was run: as §1
[2] = Growth inhibition of human non-small lung cancer cell after 48 hrs by sulforhodamine B assay; conditions: Cancer cell lines
How it was run: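 Subpanel median growth inhibitory concentration: the average sensitivity of each tumor-type subpanel of the NCI 60-cell-line panel, derived from per-cell-line GI50 values. GI50 values came from a five log dose range and are expressed as log molar concentration for 50% net growth inhibition.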

T47D = assay: Growth inhibition of human T47D cells after 48 hrs by sulforhodamine B assay; how it was run: as §2

| Compound | GI50 (MOLT-4) [µM] | GI50 (NCI-H460) [µM] | GI50 (NCI-H522) [nM] | GI50 (HCC 2998) [nM] | GI50 (HCT-116) [µM] | GI50 (HT-29) [µM] | GI50 (KM12) [µM] | GI50 (SF-295) [µM] | GI50 (LOX IMVI) [µM] | GI50 (SK-MEL-28) [µM] | GI50 (UACC-62) [µM] | GI50 (786-0) [µM] | GI50 (ACHN) [µM] | GI50 (RXF 393) [µM] | GI50 (TK-10) [µM] | GI50 (DU-145) [µM] | GI50 (MDA-MB-231) [µM] | GI50 [1] [µM] | GI50 (MDA-N) [µM] | GI50 [2] [µM] | also measured |
| --- | --- | --- | --- | --- | --- | --- | --- | --- | --- | --- | --- | --- | --- | --- | --- | --- | --- | --- | --- | --- | --- |
| CCC(NC(=O)Nc1cc(Cl)ccc1Cl)(C(F)(F)F)C(F)(F)F | 3.72 | 2.19 | 2820 | 1150 | 3.24 | 3.31 | 4.07 | 3.47 | 4.07 | 12 | 4.17 | 4.37 | 3.89 | 10 | 2.24 | 4.68 | 3.31 | 5.25 | 4.17 | 3.72 | GI50 (CCRF-CEM): 4.07 µM; GI50 (EKVX): 3.16 µM; GI50 (NCI-H322M): 1780 nM; GI50 (HCT-15): 4.07 µM; GI50 (U-251): 2950 nM; GI50 (OVCAR-8): 5.25 µM |
| CC(NC(=O)Nc1cc(Cl)ccc1Cl)(C(F)(F)F)C(F)(F)F | 9.55 | 5.75 | 3090 | 3800 | 4.9 | 3.72 | 4.37 | 3.47 | 7.76 | > 100 | > 100 | 9.77 | 5.13 | 77.6 | 19.5 | 9.55 | 30.2 | 3.16 | > 100 | 9.77 | GI50 (T47D): 3.47 µM |
